# Tests used:
# β2AR = details: cited from earlier work
# HASM cells = experiment: Magnetic twisting cytometry, HASM cell stiffness; assay type: cell-based, human; details: 10 μM ISO
# Method in brief: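 Magnetic twisting cytometry: integrin-anchored beads on serum-deprived, post-confluent HASM cells from nonasthma donors, plated at 30,000 cells/cm² on collagen I and kept serum-free for 24 h. Cells were pretreated ± 1 μM test compound for 30 min. […] Stiffness was normalized to each cell's baseline; linear mixed-effect model on log data; 463 to 473 cells.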
SMILES,allosteric modulator activity at the β2AR (β2AR),time to peak relaxation (HASM cells) [min]
Nc1nc(Nc2ccccc2)nc2ccc(Br)cc12 [AS408],NAM for both ISO-mediated cAMP production and β-arrestin recruitment,–
"CC(C)NCC(O)c1ccc(O)c(O)c1 (centres unmarked) [ISO, isoproterenol]",–,4 to 5

# Reference: paper PMC10401000 (Proceedings of the National Academy of Sciences of the …, 2023)
